The text below walks through data of ChEMBL document CHEMBL1123934, “Indazoles as indole bioisosteres: synthesis and evaluation of the tropanyl ester and amide of indazole-3-carboxylate as antagonists at the serotonin 5HT3 receptor” (J Med Chem, 1987).

What is called ED50 is the dose that gives a 50% effect, or the effect in half of the subjects. Higher therefore signals weaker potency.

Structures are written as SMILES.

Common to all, as to type: functional
In experiment [1] the target is T1, Serotonin 3 (5-HT3) receptor (Rattus norvegicus) (UniProt P35563+Q9JJ16). Briefly: The compound was evaluated for the inhibition of the von Bezold-Jarisch reflex in rat administered intravenously. In outline:
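Urethane-anesthetized rats; serotonin bolus 0.03 mg/kg iv (femoral vein) gives control reflex bradycardia. After heart rate returns to baseline (within 5 min), test compound iv as free base in dilute acid (≤1% HCl). Serotonin challenge repeated after 15 min. Percent inhibition of bradycardia at three doses, n ≥ 3 each. ED50 from mean values.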

The target in experiment [2] is T1, Serotonin 3 (5-HT3) receptor (Rattus norvegicus). Nature of the experiment: The compound was evaluated for the inhibition of the von Bezold-Jarisch reflex in rat administered orally. In outline:
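Overnight-fasted rats gavaged with compound (free base in ≤1% HCl, 5 mL/kg). Urethane anesthesia 45 min later. Serotonin bolus 0.03 mg/kg iv 15 min after anesthesia. Saline-dosed rats as controls. Percent inhibition of reflex bradycardia at three doses, n ≥ 3 each. ED50 from mean values.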

The target is the same in experiment [3]. Briefly: Selectivity ratio of peroral vs intravenous delivery.

In the case of `CN1[C@@H]2CC[C@H]1C[C@@H](OC(=O)c1c[nH]c3ccccc13)C2`, the ED50 in experiment [1] is 0.004 mg/kg; in experiment [2], 0.2 mg/kg. Besides, the Ratio in experiment [3] is 50.

For `CN1C2CCCC1CC(NC(=O)c1nn(C)c3ccccc13)C2` (stereo unspecified), the Ratio in experiment [3] was 15.

As for `CN1C2CCC1CC(NC(=O)c1n[nH]c3ccccc13)C2` (stereo unspecified), the ED50 in experiment [1] stood at 0.002 mg/kg; in experiment [2], 0.02 mg/kg. Besides, the Ratio in experiment [3] is 10.

Consider `CN1C2CCC1CC(OC(=O)c1[nH]nc3ccccc13)C2` (stereo unspecified), for which the ED50 stood at 0.003 mg/kg in experiment [1] and 0.2 mg/kg in experiment [2]. In addition, the Ratio in experiment [3] was 66.

`CN1C2CCC1CC(NC(=O)c1c3ccccc3nn1C)C2` (stereo unspecified) returned an ED50 in experiment [1] greater than 0.01 mg/kg.
